# Peptide text beside a SMILES is read from it. * marks the point of attachment. Cbz = O=C(OCc1ccccc1)*
# System: HeLa cells
# Test: Radiolabel pulse-chase of cellular protein breakdown
# Assay type: cell-based, human
# Conditions: 35S-Met/35S-Cys label, 4 hr chase
# Procedure, shortened: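 Cellular proteins were metabolically labeled with ³⁵S-Met and ³⁵S-Cys, then chased in unlabeled ("cold") medium. During the chase, cells were left untreated or given DMSO, test compound, or the proteasome inhibitor MG132 as a reference. Compounds were tested at more than one concentration to follow degradation across doses. Bars show mean values.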
smiles,measurement,value
CC(C)C[C@@H](C=O)NC(=O)[C@H](CC(C)C)NC(=O)[C@H](CC(C)C)NC(=O)OCc1ccccc1 [MG132] (Cbz-Leu-Leu-Leu-aldehyde),cellular protein breakdown,inhibit

# Reference: publication PMC7341950 (Nature chemistry, 2019)
